Experimental data as given in ChEMBL document CHEMBL1137646, “Intracellular metabolism and persistence of the anti-human immunodeficiency virus activity of 2',3'-didehydro-3'-deoxy-4'-ethynylthymidine, a novel thymidine analog” (Antimicrob Agents Chemother, 2007).
Active and inactive are the calls of the source. No cut-off for these calls is given here.

Columns and labels:
CCRF-CEM [1] = assay: Drug metabolism in human CEM cells assessed as radioactive zidovudine monophosphate accumulation at 2 uM assessed per 10^6 cells; format: ADME, cell-based; conditions: TDE = time-dependent effect
Method in brief: (§1)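 CEM cells (2 x 10^7/ml) in RPMI 1640 with 10% dialyzed FBS were incubated at 37°C with 2 µM [3H]analog (75 mCi/mmol) and harvested at 2, 4, 8, 12, 16 and 24 h. Cells were washed in ice-cold PBS with 20 µM dipyridamole and extracted with 15% TCA. Neutralized extracts were separated on a Partisil SAX column with an H2O to 300 mM potassium phosphate gradient and radiometric detection, reported as pmol/10^6 cells, mean ± SD of three experiments.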

CCRF-CEM [2] = assay: Drug metabolism in human CEM cells assessed as radioactive zidovudine diphosphate accumulation at 2 uM assessed per 10^6 cells; format: ADME, cell-based; conditions: TDE = time-dependent effect; method in brief: as §1
CCRF-CEM [3] = assay: Drug metabolism in human CEM cells assessed as radioactive zidovudine triphosphate accumulation at 2 uM assessed per 10^6 cells; format: ADME, cell-based; conditions: TDE = time-dependent effect; method in brief: as §1
CCRF-CEM [4] = assay: Drug metabolism in human CEM cells assessed as radioactive 2', 3'-didehydro-3'-deoxy-4'-ethynylthymidine monophosphate accumulation at 2 uM assessed per 10^6 cells; format: ADME, cell-based; conditions: TDE = time-dependent effect; method in brief: as §1
CCRF-CEM [5] = assay: Drug metabolism in human CEM cells assessed as radioactive 2', 3'-didehydro-3'-deoxy-4'-ethynylthymidine diphosphate accumulation at 2 uM assessed per 10^6 cells; format: ADME, cell-based; conditions: TDE = time-dependent effect; method in brief: as §1
CCRF-CEM [6] = assay: Drug metabolism in human CEM cells assessed as radioactive 2', 3'-didehydro-3'-deoxy-4'-ethynylthymidine triphosphate accumulation at 2 uM assessed per 10^6 cells; format: ADME, cell-based; conditions: TDE = time-dependent effect; method in brief: as §1
CCRF-CEM [7] = assay: Drug metabolism in human CEM cells assessed as radioactive stavudine monophosphate accumulation at 2 uM assessed per 10^6 cells; format: ADME, cell-based; conditions: TDE = time-dependent effect; method in brief: as §1
CCRF-CEM [8] = assay: Drug metabolism in human CEM cells assessed as radioactive stavudine diphosphate accumulation at 2 uM assessed per 10^6 cells; format: ADME, cell-based; conditions: TDE = time-dependent effect; method in brief: as §1
CCRF-CEM [9] = assay: Drug metabolism in human CEM cells assessed as radioactive stavudine triphosphate accumulation at 2 uM assessed per 10^6 cells; format: ADME, cell-based; conditions: TDE = time-dependent effect; method in brief: as §1
CCRF-CEM [10] = assay: Drug metabolism in human CEM cells assessed as radioactive 2', 3'-didehydro-3'-deoxy-4'-ethynylthymidine monophosphate accumulation after 12 hrs assessed per 10^6 cells; format: ADME, cell-based; method in brief: as §1
CCRF-CEM [11] = assay: Drug metabolism in human CEM cells assessed as radioactive 2', 3'-didehydro-3'-deoxy-4'-ethynylthymidine diphosphate accumulation after 12 hrs assessed per 10^6 cells; format: ADME, cell-based
Method in brief: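 For the dose series, CEM cells took up [3H]4'-Ed4T at 0.2/0.25, 0.5, 1 and 2 µM (150 mCi/mmol) for 12 h. TCA extracts were neutralized and the mono-, di- and triphosphates resolved by SAX-HPLC with radioactivity detection. Values are pmol/10^6 cells, mean ± SD, three independent experiments.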

CCRF-CEM [12] = assay: Drug metabolism in human CEM cells assessed as radioactive 2', 3'-didehydro-3'-deoxy-4'-ethynylthymidine triphosphate accumulation after 12 hrs assessed per 10^6 cells; format: ADME, cell-based; method in brief: as §1
RKO [13] = assay: Drug metabolism in doxycyclin-induced Tet-On gene expressing human RKO cells producing thymidylate kinase assessed as increase in radioactive 2', 3'-didehydro-3'-deoxy-4'-ethynylthymidine diphosphate accumulation at 2 uM after 16 hrs assessed per 10^6 cells by HPLC analysis relative to control; format: ADME, cell-based
Method in brief: (§2)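 TMPK Tet-On RKO cells were seeded at 5 x 10^5 per dish with doxycycline at 0, 50 or 3,000 ng/ml for 48 or 72 h, then pulsed for 16 h with 2 µM [5'-3H]4'-Ed4T (478 mCi/mmol). After a cold PBS wash containing 20 µM dipyridamole, cells were extracted with 15% TCA and neutralized with trioctylamine/trichlorotrifluoroethane. Metabolites were quantified by radio-HPLC as pmol/10^6 cells, n=3.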

RKO [14] = assay: (§3) Drug metabolism in doxycyclin-induced Tet-On gene expressing human RKO cells producing thymidylate kinase assessed as increase in radioactive 2', 3'-didehydro-3'-deoxy-4'-ethynylthymidine triphosphate accumulation at 2 uM after 16 hrs assessed per 10^6 cells by HPLC analysis relative to control; format: ADME, cell-based; method in brief: as §2
RKO [15] = assay: as §3, with “3-phosphoglycerate” for “thymidylate”; format: ADME, cell-based
Method in brief: (§4)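 Tet-On PGK RKO cells (5 x 10^5 per dish) were induced with doxycycline at 0, 50 or 100 ng/ml for 48 or 72 h, then given 2 µM [5'-3H]4'-Ed4T (478 mCi/mmol) for 16 h. Cells were washed in cold PBS with 20 µM dipyridamole and extracted with 15% TCA. Neutralized extracts went through SAX-HPLC with radiometric detection, expressed as pmol/10^6 cells, mean of three experiments.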

RKO [16] = assay: Drug metabolism in doxycyclin-induced Tet-On gene expressing human RKO cells producing 3-phosphoglycerate kinase assessed as radioactive 2', 3'-didehydro-3'-deoxy-4'-ethynylthymidine triphosphate accumulation after 16 hrs assessed per 10^6 cells by HPLC analysis; format: ADME, cell-based; method in brief: as §4
CCRF-CEM [17] = assay: Stability in human CEM cells assessed as intracellular radioactive phosphorylated metabolite accumulation at 2 uM incubated for 24 hrs measured after 8 hrs of compound removal assessed per 10^6 cells; format: ADME, cell-based
Method in brief: (§5)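 CEM cells were loaded with 2 µM [3H]analog (75 mCi/mmol) for 24 h, washed, and resuspended in drug-free medium. Intracellular metabolites were then measured by SAX-HPLC with radiometric detection at 0, 2, 4, 8, 12 and 24 h after removal. Values are pmol/10^6 cells, mean ± SD of three experiments.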

CCRF-CEM [18] = assay: Stability in human CEM cells assessed as intracellular radioactive triphosphate metabolite accumulation at 2 uM incubated for 24 hrs measured after 24 hrs of compound removal assessed per 10^6 cells; format: ADME, cell-based; method in brief: as §5
RKO [19] = assay: Drug metabolism in doxycyclin-induced Tet-On gene expressing human RKO cells producing thymidylate kinase assessed as radioactive 2', 3'-didehydro-3'-deoxy-4'-ethynylthymidine diphosphate accumulation after 16 hrs assessed per 10^6 cells by HPLC analysis; format: ADME, cell-based; method in brief: as §2
[20] = tested on: Human immunodeficiency virus 1; assay: Antiviral activity against 0.1 MOI HIV1 3B infected in human TZM-b1 cells assessed as inhibition of viral replication after 24 hrs by luciferase assay; format: functional, organism-based
Method in brief: (§6)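 TZM-bl cells in phenol red-free RPMI 1640 were infected with HIV-1 IIIB (MOI 0.1) at the time of adding drug at various concentrations, and drug and virus stayed together for 24 h. Lysate luciferase was measured with uninfected background subtracted, in quintuple wells. Inhibition was the mean signal relative to drug-free infected cells.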

[21] = tested on: Human immunodeficiency virus 1; assay: Antiviral activity against 0.1 MOI HIV1 3B in 24 hrs pretreated human TZM-b1 cells infected 0 hr post drug removal assessed as inhibition of viral replication at 1 uM measured 24 hrs postinfection by luciferase assay; format: functional; conditions: Human immunodeficiency virus 1, 3B
Method in brief: (§7)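 TZM-bl cells were plated in phenol red-free RPMI 1640, allowed to adhere 15–18 h at 37°C, then exposed to a range of drug concentrations for 24 h. Medium was changed to remove extracellular drug, and cells were infected with HIV-1 IIIB (MOI 0.1) at 0, 24 or 48 h after removal. Luciferase was read 24 h post-infection with uninfected-cell background subtracted, in quintuple wells, and expressed relative to no-drug wells.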

[22] = tested on: Human immunodeficiency virus 1; assay: Antiviral activity against 0.1 MOI HIV1 3B in 24 hrs pretreated human TZM-b1 cells infected 0 hr post drug removal assessed as inhibition of viral replication at 2 uM measured 24 hrs postinfection by luciferase assay; format: functional; conditions: Human immunodeficiency virus 1, 3B; method in brief: as §7
[23] = tested on: Human immunodeficiency virus 1; assay: Antiviral activity against 0.1 MOI HIV1 3B in 24 hrs pretreated human TZM-b1 cells infected 0 hr post drug removal assessed as inhibition of viral replication at 3 uM measured 24 hrs postinfection by luciferase assay; format: functional; conditions: Human immunodeficiency virus 1, 3B; method in brief: as §7
[24] = tested on: Human immunodeficiency virus 1; assay: Antiviral activity against 0.1 MOI HIV1 3B in 24 hrs pretreated human TZM-b1 cells infected 0 hr post drug removal assessed as inhibition of viral replication at 4 uM measured 24 hrs postinfection by luciferase assay; format: functional; conditions: Human immunodeficiency virus 1, 3B; method in brief: as §7
[25] = tested on: Human immunodeficiency virus 1; assay: Antiviral activity against 0.1 MOI HIV1 3B in 24 hrs pretreated human TZM-b1 cells infected 0 hr post drug removal assessed as inhibition of viral replication at 5 uM measured 24 hrs postinfection by luciferase assay; format: functional; conditions: Human immunodeficiency virus 1, 3B; method in brief: as §7
[26] = tested on: Human immunodeficiency virus 1; assay: Antiviral activity against 0.1 MOI HIV1 3B in 24 hrs pretreated human TZM-b1 cells infected 0 hr post drug removal assessed as inhibition of viral replication at 6 uM measured 24 hrs postinfection by luciferase assay; format: functional; conditions: Human immunodeficiency virus 1, 3B; method in brief: as §7
[27] = tested on: Human immunodeficiency virus 1; assay: Antiviral activity against 0.1 MOI HIV1 3B in 24 hrs pretreated human TZM-b1 cells infected 24 hrs post drug removal assessed as inhibition of viral replication at 1 uM measured 24 hrs postinfection by luciferase assay; format: functional; conditions: Human immunodeficiency virus 1, 3B; method in brief: as §7
[28] = tested on: Human immunodeficiency virus 1; assay: Antiviral activity against 0.1 MOI HIV1 3B infected in human TZM-b1 cells assessed as inhibition of viral replication at 6 uM after 24 hrs by luciferase assay; format: functional; conditions: Human immunodeficiency virus 1, 3B, TZM-b1, 24 h; method in brief: as §6
[29] = tested on: Human immunodeficiency virus 1; assay: Antiviral activity against 0.1 MOI HIV1 3B infected in human TZM-b1 cells assessed as inhibition of viral replication at 2 uM after 24 hrs by luciferase assay; format: functional; conditions: Human immunodeficiency virus 1, 3B, TZM-b1, 24 h; method in brief: as §6
[30] = tested on: Human immunodeficiency virus 1; assay: Antiviral activity against 0.1 MOI HIV1 3B in 24 hrs pretreated human TZM-b1 cells infected 24 hrs post drug removal assessed as inhibition of viral replication at 1 to 6 uM measured 24 hrs postinfection by luciferase assay

C#C[C@@]1(CO)C=C[C@H](n2cc(C)c(=O)[nH]c2=O)O1 [CENSAVUDINE] was tested, and the Activity (CCRF-CEM [1]) was “tde”, the Activity (CCRF-CEM [2]) was “tde” and the Activity (CCRF-CEM [3]) was “tde”. The Activity (CCRF-CEM [4]) was “tde”, the Activity (CCRF-CEM [5]) was “tde” and the Activity (CCRF-CEM [6]) was “tde”. For the same molecule, the Activity (CCRF-CEM [7]) was “tde”, the Activity (CCRF-CEM [8]) was “tde” and the Activity (CCRF-CEM [9]) was “tde”. The Activity (CCRF-CEM [10]) was “Dose-dependent effect”, the Activity (CCRF-CEM [11]) was “Dose-dependent effect” and the Activity (CCRF-CEM [12]) was “Dose-dependent effect”. For the same molecule, the “fold change (FC)” value (RKO [13]) was 3, the “fold change (FC)” value (RKO [14]) was 3 and the “fold change (FC)” value (RKO [15]) was 2.3. For the same molecule, the Activity (RKO [16]) was “Dose-dependent effect”, the Stability (CCRF-CEM [17]) was 1.07 pmol and the Stability (CCRF-CEM [18]) was 0.2 pmol. The Activity (RKO [19]) was “Dose-dependent effect”, the inhibition [20] was “Dose-dependent effect” and the inhibition at 1 µM [21] was 50%. It also gave an inhibition at 2 µM [22] of 50%, an inhibition at 3 µM [23] of 50% and an inhibition at 4 µM [24] of 50%. The inhibition at 5 µM [25] was 50%, the inhibition at 6 µM [26] was 50% and the inhibition at 1 µM [27] was > 50%. For the same molecule, the inhibition at 6 µM [28] was 50%, the inhibition at 2 µM [29] was 50% and the inhibition [30] was “Active”.
